From ChEMBL document CHEMBL3596131, “Discovery of a novel trans-1,4-dioxycyclohexane GPR119 agonist series” (Bioorg Med Chem Lett, 2015)

Key:
[1] = Half life in human liver microsomes; assay type: ADME
[2] = AUClast in Sprague-Dawley rat at 2 mg/kg, iv and po; assay type: ADME, organism-based; conditions: in vivo
Method in brief: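 Male Sprague-Dawley rats; 2 mg/kg IV and 2 mg/kg PO in 20% hp-β-CD; clearance, Vss, terminal t1/2, Cmax, AUClast and oral bioavailability derived.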

[3] = Ratio of drug level in brain to plasma in Sprague-Dawley rat at 2 mg/kg, po measured at 2 hrs; assay type: ADME, organism-based; conditions: read-out: BPR
Method in brief: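 Abbreviated CNS study in male SD rats given 2 mg/kg orally in 20% hp-β-CD; brain (ng/g) and plasma (ng/mL) levels sampled at 2 h post-dose, brain/plasma ratio calculated.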

half-life [1]: > 1 h
AUC(0-t) [2]: 5210 ng·h/mL
Kp at 2 h [3]: 0.98
SMILES: C[C@@H](OC(=O)N1CCC(O[C@H]2CC[C@H](Oc3cnc(S(C)(=O)=O)cn3)CC2)CC1)C(F)(F)F
